Measured values from ChEMBL document CHEMBL4699542, “Design and synthesis of novel methoxypyridine-derived gamma-secretase modulators” (Bioorg Med Chem, 2020).
≈ marks a conversion by molar mass, not a printed value.

Tests used:
[1] = Drug metabolism in CD-1 mouse liver; type: ADME, tissue-based; details: read-out: Drug metabolism
Procedure, shortened: (§1)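 Test compound at 1 μM incubated 30 min with human, rat or mouse liver microsomes (1 mg/mL); parent remaining expressed as %.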

[2] = Kinetic aqueous solubility of the compound in pH 7.4 PBS buffer by UV/Visible absorbance analysis; type: physicochemical; details: read-out: Kinetic_solubility
Procedure, shortened: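 Kinetic solubility determined in PBS at pH 7.4 by UV/Vis absorbance, reported in μM.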

[3] = Metabolic stability in mouse liver microsomes assessed as parent compound remaining at 1 uM incubated for 30 mins; type: ADME, Microsome; details: 0.5 h; procedure, shortened: as §1
[4] = biological target: Cytochrome P450 3A4 (Homo sapiens, UniProt P08684); test: Inhibition of recombinant CYP3A4 (unknown origin) by fluorescence-based assay; type: ADME
[5] = biological target: Voltage-gated inwardly rectifying potassium channel KCNH2 (Homo sapiens, UniProt Q12809); test: Inhibition of human ERG expressed in HEK293 cells by patch clamp assay; type: cell-based
[6] = Efflux ratio of apparent permeability from basolateral to apical membrane over apical to basolateral membrane in MDCK-MDR1 cells; type: ADME, cell-based, Canis lupus familiaris; details: dog
Procedure, shortened: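 Calculated as B-A/A-B apparent permeability ratio across MDR1-MDCK cell monolayers; A-B permeability expressed as ×10⁻⁶ cm/s.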

[7] = (§2) In vivo modulation of gamma secretase in transgenic J20 mouse overexpressing human APP assessed as reduction in plasma amyloid beta40 level at 100 mg/kg, po administered via gavage for 3 consecutive days and measured after 4 hrs post last dose on day 3 by meso scale discovery relative to control; type: functional; parameters: scale not given: the % may be the effect or the level left; details: time 3 day
Procedure, shortened: (§3)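 Female J20 mice, 5–6 months old (n=5/dose), dosed orally at 25, 50 or 100 mg/kg or with vehicle (5% NMP/95% PEG300) for 3 consecutive days. Plasma was taken 4 h after the final dose. Aβ38/40/42 measured by Meso Scale multiplex immunoassay, with % reduction relative to vehicle. Mean ± SEM, ANOVA.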

[8] = Half life in CD-1 mouse at 1 mg/kg, iv administered as single dose measured up to 24 hrs; type: ADME, organism-based; details: CD-1, mouse, in vivo
Procedure, shortened: (§4)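 Male CD-1 mice, 6–8 weeks old, single dose by tail vein (1 mg/kg, 3% NMP/45% PEG300/12% ethanol/40% water) or oral gavage (5 mg/kg, 5% NMP/95% PEG300). Retro-orbital plasma sampled 0.083 (iv only) to 24 h, n=3/timepoint, and analysed by HPLC/MS/MS. Non-compartmental analysis. Half-life taken from the terminal phase using ≥3 non-zero points after Tmax.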

[9] = AUClast in CD-1 mouse at 1 mg/kg, iv administered as single dose measured up to 24 hrs; type: ADME, organism-based; parameters: route intravenous, dose 1 mg/kg, time <=24; details: in vivo; procedure, shortened: as §4
[10] = AUClast in CD-1 mouse at 5 mg/kg, po administered as single dose measured up to 24 hrs; type: ADME, organism-based; parameters: route oral, dose 5 mg/kg, time <=24; details: in vivo; procedure, shortened: as §4
[11] = Oral bioavailability in CD-1 mouse at 5 mg/kg administered as single dose measured up to 24 hrs; type: ADME, organism-based; details: in vivo
Procedure, shortened: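 CD-1 mouse PK after single iv (1 mg/kg) and oral gavage (5 mg/kg) dosing, with plasma sampled to 24 h (n=3/timepoint) and measured by HPLC/MS/MS. F(%) = (AUC0-inf po × Dose iv)/(AUC0-inf iv × Dose po) × 100.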

[12] = system: Mus musculus; test: In vivo modulation of gamma secretase in po dosed transgenic J20 mouse overexpressing human APP assessed as reduction in plasma amyloid beta42 level administered via gavage for 3 consecutive days and measured after 4 hrs post last dose on day 3 by meso scale discovery; type: functional, organism-based; details: dose mg/kg 25-100, time 3.0 day; procedure, shortened: as §3
[13] = system: Mus musculus; test: In vivo modulation of gamma secretase in po dosed transgenic J20 mouse overexpressing human APP assessed as reduction in plasma amyloid beta40 level administered via gavage for 3 consecutive days and measured after 4 hrs post last dose on day 3 by meso scale discovery; type: functional, organism-based; details: dose mg/kg 25-100, time 3.0 day; procedure, shortened: as §3
[14] = as §2, with “secretase” for “secretase in”, “Tg2576” for “J20”, “APP harboring K595N/M596L Swedish double mutant” for “APP”, “beta38” for “beta40”, “50” for “100”, “14” for “3”; type: functional; parameters: scale not given: the % may be the effect or the level left; details: time 14 day
Procedure, shortened: (§5)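 Female Tg2576 mice, 5–6 months old (n=12/dose), gavaged daily for 14 days with 50 mg/kg or vehicle (5% NMP/95% PEG300). Plasma and brain taken 4 h after the last dose. Aβ38/40/42 quantified by Meso Scale multiplex assay, with % reduction versus vehicle. Mean ± SEM, ANOVA.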

[15] = as §2, with “secretase” for “secretase in”, “Tg2576” for “J20”, “APP harboring K595N/M596L Swedish double mutant” for “APP”, “50” for “100”, “14” for “3”; type: functional; parameters: scale not given: the % may be the effect or the level left; details: time 14 day; procedure, shortened: as §5
[16] = as §2, with “secretase” for “secretase in”, “Tg2576” for “J20”, “APP harboring K595N/M596L Swedish double mutant” for “APP”, “beta42” for “beta40”, “50” for “100”, “14” for “3”; type: functional; parameters: scale not given: the % may be the effect or the level left; details: time 14 day; procedure, shortened: as §5
[17] = Drug level in plasma of transgenic Tg2576 mouse overexpressing human APP harboring K595N/M596L Swedish double mutant at 50 mg/kg, po administered via gavage for 14 consecutive days and measured after 4 hrs post last dose on day 14 by HPLC-MS/MS analysis; type: ADME, organism-based; details: time 14 day
Procedure, shortened: (§6)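 Female Tg2576 mice, 5–6 months old, gavaged with 50 mg/kg daily for 14 days (vehicle 5% NMP/95% PEG300), n=12/dose. Plasma and brain collected 4 h after the last dose and analysed by LC-MS/MS. LLOQ was 1 ng/mL in plasma and 5 ng/g in brain.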

[18] = Drug level in brain of transgenic Tg2576 mouse overexpressing human APP harboring K595N/M596L Swedish double mutant at 50 mg/kg, po administered via gavage for 14 consecutive days and measured after 4 hrs post last dose on day 14 by HPLC-MS/MS analysis; type: ADME, organism-based; details: time 14 day, read-out: Ct; procedure, shortened: as §6
[19] = Ratio of drug level in brain to plasma of transgenic Tg2576 mouse overexpressing human APP harboring K595N/M596L Swedish double mutant at 50 mg/kg, po administered via gavage for 14 consecutive days and measured after 4 hrs post last dose on day 14 by HPLC-MS/MS analysis; type: ADME, organism-based; details: 336 h, time 14 day
Procedure, shortened: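 Female Tg2576 mice, 5–6 months old (n=12/dose), given 50 mg/kg by oral gavage daily for 14 days in 5% NMP/95% PEG300. Sacrificed 4 h after the day-14 dose. Plasma and brain drug levels measured by LC-MS/MS (LLOQ 1 ng/mL plasma, 5 ng/g brain). Ratio = brain/plasma.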

[20] = (§7) In vivo modulation of gamma secretase transgenic Tg2576 mouse overexpressing human APP harboring K595N/M596L Swedish double mutant assessed as reduction in brain amyloid beta38 level at 50 mg/kg, po administered via gavage for 14 consecutive days and measured after 4 hrs post last dose on day 14 by meso scale discovery relative to control; type: functional; parameters: scale not given: the % may be the effect or the level left; details: time 14 day; procedure, shortened: as §5
[21] = as §7, with “beta40” for “beta38”; type: functional; parameters: scale not given: the % may be the effect or the level left; details: time 14 day; procedure, shortened: as §5
[22] = as §7, with “beta42” for “beta38”; type: functional; parameters: scale not given: the % may be the effect or the level left; details: time 14 day
Procedure, shortened: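 Female Tg2576 mice, 5–6 months old (n=12/dose), dosed daily by oral gavage for 14 days with vehicle (5% NMP/95% PEG300) or 50 mg/kg test article. Killed 4 h post final dose; brain and plasma Aβ38/40/42 measured by Meso Scale multiplex (SECTOR Imager 6000). Percent reduction versus vehicle; mean ± SEM, ANOVA.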

Sequence of Voltage-gated inwardly rectifying potassium channel KCNH2 (Q12809 whole entry): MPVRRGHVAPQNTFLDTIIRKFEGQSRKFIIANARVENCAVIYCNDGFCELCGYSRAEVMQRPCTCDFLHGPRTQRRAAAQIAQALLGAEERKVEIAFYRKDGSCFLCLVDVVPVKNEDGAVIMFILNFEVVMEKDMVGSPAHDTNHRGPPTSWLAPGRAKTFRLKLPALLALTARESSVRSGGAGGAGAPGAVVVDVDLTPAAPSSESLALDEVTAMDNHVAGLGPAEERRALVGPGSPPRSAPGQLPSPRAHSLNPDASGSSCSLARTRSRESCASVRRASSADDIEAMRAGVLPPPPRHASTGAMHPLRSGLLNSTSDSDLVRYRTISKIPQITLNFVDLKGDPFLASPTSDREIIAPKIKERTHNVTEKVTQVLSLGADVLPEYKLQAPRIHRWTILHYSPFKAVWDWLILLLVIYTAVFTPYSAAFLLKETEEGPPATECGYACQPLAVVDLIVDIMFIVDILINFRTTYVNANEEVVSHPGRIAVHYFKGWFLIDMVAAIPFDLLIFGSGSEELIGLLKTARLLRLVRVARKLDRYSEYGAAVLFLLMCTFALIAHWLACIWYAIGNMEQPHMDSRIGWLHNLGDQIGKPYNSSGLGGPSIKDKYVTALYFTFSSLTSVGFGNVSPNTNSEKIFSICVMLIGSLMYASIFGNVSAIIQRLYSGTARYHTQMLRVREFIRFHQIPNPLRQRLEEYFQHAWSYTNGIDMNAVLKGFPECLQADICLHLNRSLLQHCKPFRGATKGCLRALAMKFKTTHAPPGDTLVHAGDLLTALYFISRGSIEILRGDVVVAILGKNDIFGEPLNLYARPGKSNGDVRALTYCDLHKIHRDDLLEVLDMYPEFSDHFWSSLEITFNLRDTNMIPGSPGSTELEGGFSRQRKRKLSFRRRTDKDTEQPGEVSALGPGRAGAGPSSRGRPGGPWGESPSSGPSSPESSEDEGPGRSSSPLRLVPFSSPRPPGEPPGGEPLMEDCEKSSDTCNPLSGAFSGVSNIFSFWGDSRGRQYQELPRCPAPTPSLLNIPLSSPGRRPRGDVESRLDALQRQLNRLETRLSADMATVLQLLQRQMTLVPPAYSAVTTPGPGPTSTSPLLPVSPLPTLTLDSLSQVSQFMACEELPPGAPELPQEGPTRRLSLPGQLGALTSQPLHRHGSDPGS
Sequence of Cytochrome P450 3A4 (P08684 whole entry): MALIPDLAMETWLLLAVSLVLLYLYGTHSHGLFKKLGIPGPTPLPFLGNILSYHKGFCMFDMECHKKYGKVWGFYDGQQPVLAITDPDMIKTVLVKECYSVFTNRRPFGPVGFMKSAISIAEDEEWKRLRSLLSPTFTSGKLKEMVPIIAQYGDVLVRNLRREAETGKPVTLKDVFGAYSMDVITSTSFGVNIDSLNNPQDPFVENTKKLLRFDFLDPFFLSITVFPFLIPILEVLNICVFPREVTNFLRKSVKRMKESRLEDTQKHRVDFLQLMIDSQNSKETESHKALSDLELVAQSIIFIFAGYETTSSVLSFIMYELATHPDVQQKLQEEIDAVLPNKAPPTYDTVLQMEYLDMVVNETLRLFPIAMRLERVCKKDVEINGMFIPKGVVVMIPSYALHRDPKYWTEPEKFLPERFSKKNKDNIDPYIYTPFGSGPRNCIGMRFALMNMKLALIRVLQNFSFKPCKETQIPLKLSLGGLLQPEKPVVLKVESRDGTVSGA

Structure (SMILES): COc1nc(-c2csc(Nc3c4c(nn3CCF)CCCC4)n2)ccc1-n1cnc(C)c1
- metabolised [1]: 60%
- solubility kinetic [2]: 15 µM (≈ 6.8 µg/mL)
- Stabilty [3]: 100%
- IC50 [4]: 1 µM
- IC50 [5]: 11.4 µM
- Ratio [6]: 1.9
- Activity [7]: 46%

Structure (SMILES): CCn1nc2c(c1Nc1nc(-c3ccc(-n4cnc(C)c4)c(OC)n3)cs1)CCC2
- solubility kinetic [2]: 7.8 µM (≈ 3.29 µg/mL)
- half-life [8]: 42 min
- AUClast [9]: 376 ng·h/mL
- AUClast [10]: 1205 ng·h/mL
- F [11]: 66%
- Activity [7]: 68%
- Activity [12]: Dose-dependent effect
- Activity [13]: Dose-dependent effect
- Activity [14]: 111%
- Activity [15]: 24%
- Activity [16]: 52%
- concentration at 336 h [17]: 1130 ng/mL
- concentration at 336 h [18]: 425 ng/g
- BPR [19]: 0.374
- Activity [20]: 0%
- Activity [21]: 1%
- Activity [22]: 23%
